Drawing on ChEMBL document CHEMBL1151916, “N-tert-butyl and N-methyl nitrones derived from aromatic aldehydes inhibit macromolecular permeability increase induced by ischemia/reperfusion in hamsters” (2009), this text covers Activity for 14 compounds.

Holding throughout (assay type): functional, Mesocricetus auratus
Test [1] deals with Syrian golden hamster. Briefly: Protective activity against ischemia/reperfusion-induced increase in macromolecular permeability in po dosed golden hamster cheek pouch administered 30 mins before induction of anesthesia. In short, it runs like this:
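Male hamsters, dosed by gavage 30 min before anesthesia induction. The cheek pouch was made totally ischemic for 30 min with a syringe-inflated rubber tourniquet until blood flow ceased. Macromolecular leakage sites per cm² were counted by intravital microscopy 10 min after reperfusion onset and expressed as percentage protection relative to controls.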

Test [2] deals with Syrian golden hamster. Briefly: Protective activity against histamine-induced increase in macromolecular permeability in po dosed golden hamster cheek pouch administered 30 mins before induction of anesthesia. In a few lines:
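Oral gavage to male hamsters 30 min before anesthesia induction. Permeability increase was induced by topical histamine on the cheek pouch and read as leakage sites per unit area (leaks/cm²) by intravital microscopy.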

The test system of test [3] is Syrian golden hamster. The test is described as follows: Protective activity against ischemia/reperfusion-induced increase in macromolecular permeability in iv dosed golden hamster cheek pouch administered 10 mins before onset of reperfusion. In short, it runs like this:
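Male hamster cheek pouch under intravital microscopy; compound given intravenously 10 min before reperfusion onset. Total ischemia of 30 min was produced by a soft rubber tourniquet, pressurized by syringe until flow stopped. Leakage sites (leaks/cm²) were counted 10 min after reperfusion onset and converted to percentage protection against untreated controls.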

Test [4] deals with Syrian golden hamster. Briefly: Protective activity against ischemia/reperfusion-induced increase in macromolecular permeability in po dosed golden hamster cheek pouch administered for 10 days.
In test [5] the test system is Syrian golden hamster. Briefly: Protective activity against histamine-induced increase in macromolecular permeability in po dosed golden hamster cheek pouch administered for 10 days.

Turning to `C/[N+]([O-])=C/c1ccc(Cl)cc1`, the figures for the Activity in test [1], in test [2] and in test [3] were 31%, 29% and 27%, respectively.

On to `CNO`, for which the Activity amounted to 23% in test [1], 11% in test [2] and 33% in test [3].

With `C/[N+]([O-])=C/c1cccc(Oc2ccccc2)c1`, the Activity in test [1] is 46%; in test [2], 13%; in test [3], 61%.

Consider `Cc1ccc(/C=[N+](/C)[O-])cc1`, for which the results for the Activity in test [1] and in test [3] were 24% and 21%, respectively.

Turning to `CC(C)(C)/[N+]([O-])=C/c1cccc(Oc2ccccc2)c1`, the Activity in test [1] is recorded as 12%; in test [3], 18%.

For `CC(C)(C)NO`, the values for the Activity in test [1], in test [2] and in test [3] were 10%, 40% and 7%, respectively.

Regarding `Cc1c(C)c2c(c(C)c1O)CC[C@@](C)(CCC[C@H](C)CCC[C@H](C)CCCC(C)C)O2` [ALPHA-TOCOPHEROL], the Activity in test [4] is 50%; in test [5] it was 40%.

In the case of `C/[N+]([O-])=C/c1ccc2c(c1)OCO2`, the Activity in test [1] came out at 3%; in test [2], 42%; in test [3] it was 50%.

`Cc1ccc(/C=[N+](\[O-])C(C)(C)C)cc1`: the Activity in test [1] is recorded as 14%; in test [3], 55%.

In the case of `CC(C)(C)/[N+]([O-])=C/c1ccc(Cl)cc1`, the Activity is on record as 63% in test [1] and 53% in test [3].

With `COc1cc(/C=[N+](\[O-])C(C)(C)C)ccc1OCc1ccccc1`, the Activity in test [1] came to 68%; in test [2], 32%; in test [3] it was 36%.

On to `C/[N+]([O-])=C/c1ccco1`, for which the Activity is given as 15% in test [1], 32% in test [2] and 59% in test [3].

`CC(C)(C)/[N+]([O-])=C/c1ccc2c(c1)OCO2`: the Activity in test [1] is listed as 65%; in test [3] it was 38%.

As for `COc1cc(/C=[N+](/C)[O-])ccc1OCc1ccccc1`, the Activity in test [1] was 72%; in test [2], 15%; in test [3], 51%.
